# Measured values gathered from unrelated publications.
# Protocols differ between the studies behind these lines.
# Target: Mitogen-activated protein kinase kinase kinase 11 (MAP3K11, Homo sapiens, UniProt Q16584)
SMILES,assay,conditions,quantity,value
COc1cc(/C=C/C(=O)CC(=O)/C=C/c2ccc(O)c(OC)c2)ccc1O,"enzyme activity, inhibitor",1 µM,activity vs control,14%
Nc1ncnc2occ(-c3ccc(NC(=O)Nc4cc(C(F)(F)F)ccc4F)cc3)c12,"cell-free assay, inhibitor",20 µM,remaining signal,2.9%
Cn1nc(C(=O)NCc2ccc(C(=O)O)cc2)cc1-c1ccc2[nH]ccc2c1,"cell-free assay, competition with immobilised ligand",0.1 µM,remaining binding,87%
O=C(NCCCNc1nc(Nc2cccc(NC(=O)N3CCCC3)c2)ncc1Br)C1CCC1,"enzyme activity, inhibitor, radiometric",1 µM,remaining activity,-3%
CN1CC(Oc2cnc(C#N)cc2-c2ccn3nc(NC(=O)C4CC4)cc3c2)C1,"enzyme activity, inhibitor",1 µM,inhibition,5%
N#Cc1ccc(Nc2ccc3[nH]c(=O)[nH]c3c2)c(Cl)c1,"cell-free assay, competition with immobilised ligand",1 µM,remaining binding,100%
Cc1nn(CC(F)(F)F)cc1Nc1ncc(Br)c(NCCc2cnc[nH]2)n1,"enzyme activity, inhibitor, radiometric",1 µM,remaining activity,60%
CCc1ccccc1C(=O)Nc1n[nH]c2c(C)c(F)c(C3C(C#N)=C(C)N(C)C(C)=C3C#N)cc12,"cell-free assay, competition with immobilised ligand",1 µM,remaining binding,88%
N#CCCc1ccc2c(c1)-c1[nH]c3ccc([N+](=O)[O-])cc3c1CC(=O)N2,cell-free assay,0.5 µM,remaining signal,18.4%
CC/C(=N\NC(=O)NCc1cccc(O)c1)c1ccc(O)c(C)c1O,"enzyme activity, inhibitor",0.1 µM,inhibition,9.4%
Cc1nn(CC(F)(F)F)cc1Nc1nccc(NCCCNC(=O)C2CCC2)n1,"enzyme activity, inhibitor, radiometric",1 µM,remaining activity,106%
CN(C)c1ncnc(-c2ccc3nc(Nc4cc(CN5CCN(C(=O)CC(F)(F)F)CC5)ccn4)[nH]c3c2)c1Cl,"cell-free assay, competition with immobilised ligand",1 µM,remaining binding,100%
O=C(NCCCNc1nc(Nc2cccc(NC(=O)N3CCCC3)c2)ncc1C1CC1)C1CCC1,"enzyme activity, inhibitor, radiometric",1 µM,remaining activity,27%
Cc1ccc(NC(=O)c2ccc(CN3CCN(C)CC3)cc2)cc1Nc1nc(-c2cccnc2)cs1,cell-free assay,0.5 µM,remaining signal,101%
COCCOc1nc(-c2ccc(Cl)nc2)nc2c1CN(C(=O)c1ncn3ccccc13)CC2,"cell-free assay, competition with immobilised ligand",0.1 µM,remaining binding,100%
COc1cc2ncnc(Nc3ccc(F)c(Cl)c3)c2cc1OCCCN1CCOCC1,cell-free assay,0.5 µM,remaining signal,102%
Cc1nn(CC(F)(F)F)cc1Nc1ncc(C2CC2)c(NCCCNC(=O)C2CCC2)n1,"enzyme activity, inhibitor, radiometric",1 µM,remaining activity,94%
CNC(=O)c1cc(Oc2ccc(NC(=O)Nc3ccc(Cl)c(C(F)(F)F)c3)cc2)ccn1,cell-free assay,0.5 µM,remaining signal,98.3%
COc1cc(Nc2cnc(C#N)c(O[C@H](C)CN(C)C)n2)ncc1-c1cnn(C)c1,"enzyme activity, inhibitor, radiometric",1 µM,remaining activity,68%
